For twelve molecules, CT50 and IC50 results are on record in ChEMBL document CHEMBL1129056, “Synthesis and in vitro evaluation of new wortmannin esters: potent inhibitors of phosphatidylinositol 3-kinase” (J Med Chem, 1996).

Converted amounts (≈) assume the structure as drawn.

Broadly, the IC50 is the midpoint of a concentration-inhibition curve. High values mean weaker potency in that assay, low ones greater potency in that assay.

For one experiment, the system named is CCRF-CEM. Briefly: Cytotoxicity in rapidly proliferating CCRF-CEM cell lines after 72 hr exposure. Type of experiment: functional, Homo sapiens.
The nature of experiment [1]: Inhibition of Phosphatidylinositol 3-kinase from bovine brain. Further details: species or system Bos taurus. Summed up:
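Purified bovine brain PI 3-kinase with phosphatidylinositol as substrate. Lipid products extracted and separated by TLC with autoradiography. PI-3-P spots scraped and counted by liquid scintillation.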

The molecule `COC[C@H]1OC(=O)c2coc3c2[C@@]1(C)C1=C(C3=O)[C@@H]2CCC(=O)[C@@]2(C)C[C@H]1OC(=O)CC(C)C` came in with a CT50 with CCRF-CEM of 0.6 µg/mL. In addition, the concentration for half-maximal inhibition (IC50) in experiment [1] was found to be 1.16 ng/mL (≈ 2.47 nM).
The corresponding values for `CCC(=O)O[C@@H]1C[C@]2(C)C(O)CC[C@H]2C2=C1[C@]1(C)c3c(coc3C2=O)C(=O)O[C@@H]1COC` (some centres undefined) are 0.2 µg/mL and 0.38 ng/mL (≈ 0.855 nM).
The corresponding values for `CCCC(=O)O[C@@H]1C[C@]2(C)C(=O)CC[C@H]2C2=C1[C@]1(C)c3c(coc3C2=O)C(=O)O[C@@H]1COC` are 0.3 µg/mL and 0.4 ng/mL (≈ 0.876 nM).
In the same order, the values of `COC[C@H]1OC(=O)c2coc3c2[C@@]1(C)C1=C(C3=O)[C@@H]2CCC(=O)[C@@]2(C)C[C@H]1OC(=O)Cc1ccccc1` are 1 µg/mL and 1.53 ng/mL (≈ 3.03 nM).
On to `COC[C@H]1OC(=O)c2coc3c2[C@@]1(C)C1=C(C3=O)[C@@H]2CCC(=O)[C@@]2(C)CC1=O`, for which the CT50 in the experiment on CCRF-CEM came to 2.8 µg/mL. Moreover, the IC50 in experiment [1] was 1.6 ng/mL (≈ 4.16 nM).
In the same order, the values of `CCCCC(=O)O[C@@H]1C[C@]2(C)C(=O)CC[C@H]2C2=C1[C@]1(C)c3c(coc3C2=O)C(=O)O[C@@H]1COC` are 0.8 µg/mL and 1.2 ng/mL (≈ 2.55 nM).
The corresponding values for `CCC(=O)O[C@@H]1C[C@]2(C)C(OC(C)=O)CC[C@H]2C2=C1[C@]1(C)c3c(coc3C2=O)C(=O)O[C@@H]1COC` (some centres undefined) are 3.1 µg/mL and 56.5 ng/mL (≈ 116 nM).
As to `C=CC(=O)O[C@@H]1C[C@]2(C)C(=O)CC[C@H]2C2=C1[C@]1(C)c3c(coc3C2=O)C(=O)O[C@@H]1COC`, the CT50 with CCRF-CEM was found to be 0.4 µg/mL. In addition, the IC50 in experiment [1] was 0.95 ng/mL (≈ 2.16 nM).
The corresponding values for `COC[C@H]1OC(=O)c2coc3c2[C@@]1(C)C1=C(C3=O)[C@@H]2CCC(=O)[C@@]2(C)C[C@H]1OC(=O)CCl` are 0.7 µg/mL and 1.3 ng/mL (≈ 2.81 nM).
`CCC(=O)O[C@@H]1C[C@]2(C)C(=O)CC[C@H]2C2=C1[C@]1(C)c3c(coc3C2=O)C(=O)O[C@@H]1COC`: the CT50 in the experiment with CCRF-CEM stood at 0.2 µg/mL. The same molecule displayed an IC50 in experiment [1] of 0.6 ng/mL (≈ 1.36 nM).
Turning to `COC[C@H]1OC(=O)c2coc3c2[C@@]1(C)C1=C(C3=O)[C@@H]2CCC(=O)[C@@]2(C)C[C@H]1OC(C)=O` [WORTMANNIN], the CT50 with CCRF-CEM was determined as 0.9 µg/mL. In addition, in experiment [1], the IC50 came to 1.8 ng/mL (≈ 4.2 nM).
In the same order, the values of `COC[C@H]1OC(=O)c2coc3c2[C@@]1(C)C1=C(C3=O)[C@@H]2CCC(=O)[C@@]2(C)C[C@H]1O` are 2 µg/mL and 10 ng/mL (≈ 25.9 nM).
